Data on ten molecules can be found in article PMC8592115 (ACS Medicinal Chemistry Letters, 2021).

The structures appear in SMILES notation. pKd: −log10 of the molar value. “Also recorded” adds a separate entry of the source. Some results are limits rather than exact numbers.

Data set [1] is described as follows: Qualitative solubility of compounds in NMR titration samples. The format is physicochemical. Conditions: samples prepared for NMR titration. A digest of the protocol:
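Test compound titrated into CXCL12 at increasing concentrations up to 1600 μM, with HSQC spectra recorded at each step. Solubility was scored against a cut-off of ≥1600 μM in these titration samples. Soluble compounds counted as binders if they also shifted at least two of residues I28, V39 and A40 by ≥0.5 ppm.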

Data set [2] concerns the target T1, CXCL12 (Homo sapiens, UniProt P48061). The data set is described as follows: 2D NMR chemical shift perturbation titration of 15N-CXCL12. The data set is classed as binding. Conditions: for precipitation/aggregation of CXCL12 on addition of compound: NMR titration samples.
Data set [3] has as its target T1, CXCL12. The data set is described as follows: Calculation of ligand efficiency. The settings on record: Table 6; LLE = pKd – cLogP.

In the case of `O=C(O)CSc1nc(SCC(=O)O)nc(Sc2ccccc2)n1` [Compound 24a, 2,2'-((6-(Phenylthio)-1,3,5-triazine-2,4-diyl)bis(sulfanediyl))diacetic acid], the “solubility, qualitative” value in data set [1] is “not as soluble as some of our other analogues”.
Consider `O=C(O)CSc1nc(SCC(=O)O)nc(C2=CCCCC2)n1` [Compound 20, 2,2'-((6-(Cyclohex-1-en-1-yl)-1,3,5-triazine-2,4-diyl)bis(sulfanediyl))diacetic acid], for which, at CXCL12 [2], the “precipitation/aggregation of CXCL12 on addition of compound” value (“precipitation/aggregation of CXCL12” below) is on record as “caused the protein to precipitate; also recorded: b 20 caused CXCL12 to precipitate”.
Turning to `O=C(O)CSc1nc(SCC(=O)O)nc(N2CCOCC2)n1` [Compound 24j], the “LLE (lipophilic ligand efficiency)” value on CXCL12 [3] was 2.07. Besides, in data set [1], the “solubility, qualitative” value is given as “notably more soluble than its analogues”.
For the molecule `O=C(O)CSc1nc(SCC(=O)O)nc(C2C3CC4CC(C3)CC2C4)n1` (centres unmarked) [Compound 17, 2,2'-((6-((1r,3r)-Adamantan-2-yl)-1,3,5-triazine-2,4-diyl)bis(sulfanediyl))diacetic acid], the pKd on CXCL12 [2] was less than 2.80.
Turning to `O=C(O)CSc1nc(SCC(=O)O)nc(-c2ccc(-c3ccccc3)cc2)n1` [Compound 13e], in data set [1], the “solubility, qualitative” value is on record as “insoluble; also recorded: low solubility”.
As for `O=C(O)CSc1nc(SCC(=O)O)nc(-c2ccc(Oc3ccccc3)cc2)n1` [Compound 13m], the “precipitation/aggregation of CXCL12” value at CXCL12 [2] was “precipitated the protein from solution; also recorded: caused CXCL12 to precipitate”.
As to `O=C(O)CSc1nc(SCC(=O)O)nc(-c2ccoc2)n1` [Compound 13n], the “precipitation/aggregation of CXCL12” value at CXCL12 [2] is reported as “precipitated the protein from solution; also recorded: caused CXCL12 to precipitate”.
On the same count and under the same terms, as for `O=C(O)c1ccc(Nc2nc(Nc3ccc(C(=O)O)cc3)nc(-c3ccccc3)n2)cc1` [Compound 9m], the entry is “caused aggregation and precipitation of the protein”; as for `O=C(O)CSc1nc(SCC(=O)O)nc(-c2cnc3ccccc3c2)n1` [Compound 13l], “precipitated the protein from solution; also recorded: caused CXCL12 to precipitate”.
Take `O=C(O)CSc1nc(SCC(=O)O)nc(-c2ccc(N3CCOCC3)cc2)n1` [Compound 13i]: the “solubility, qualitative” value in data set [1] is “qualitatively greater solubility”.

In general, pKd refers to the Kd on a negative log10 scale, so that one unit is a factor of ten.
